In the library only some 1.6% were active in any assay of this set; here they are far more common.
PKA-R1A activ – activators of PKA-R1A holoenzyme, primary screen, biochemical, fluorescence polarization, Cy5-IP20, bovine R1A, mouse PKAc | AID 504707, 2011 | PKA-R1A dissociation; scaled: DMSO 0%, 113 µM cGMP 100% | cAMP-dependent protein kinase type I-alpha regulatory subunit (Bos taurus) + … | activation, % at 11.4 µM | 0.083% of 340,000 active;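 active = percent activation above the mean of all tested compounds plus 3 SD, cut at about 19% in these data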;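 also: higher means more PKAc released from R1A so a rise in polarization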
PKA-R2B act – activators of PKA-R2B holoenzyme, primary screen, biochemical, fluorescence polarization, Cy5-IP20, human; cAMP-dependent protein kinase catalytic subunit beta (Homo sapiens) + cAMP-dependent …; PKA-R2B holoenzyme dissociation; R2B truncated from residue 108, S112A mutant; 0% DMSO only, 100% 113 µM cGMP; activation, % at 11.4 µM; 0.079% of 340,000 active; AID 504700, 2011;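 active = activation above a cutoff set at the mean over all compounds plus 3 SD, cut at about 18% in these data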;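 also: higher means more holoenzyme dissociation and a rise in polarization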
NR2E3 ag-1 – inhibitors of NR2E3-RetCOR corepressor binding, primary screen, NR2E3 agonist project, biochemical, TR-FRET, GST-NR2E3, biotin-RetCOR. Photoreceptor-specific nuclear receptor (Homo sapiens), Q9Y5X4. 1536-well. inhibition of corepressor binding, % at 4.78 µM. 0.12% of 320,000 active. AID 2300, 2010;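 active = percent inhibition above the cutoff of mean plus 3 SD of all tested compounds, set per screening campaign, cut at about 20% in these data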
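Test system – NR2E3–RetCOR corepressor complex · Quantity – NR2E3 fusion 1.35 nM · Buffer or medium – Tris pH 7.5 · Incubation – Compound–protein incubation for 5 h at 4 °C · Technique – TR-FRET, Eu(K)-anti-GST donor, streptavidin-D2 acceptor, ex 340, em 617/671 nm · Evaluation – percent inhibition of 671/617 nm emission ratio versus biotin and DMSO controls · Plate – 1536-well format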
PG9 Ab binder – binders of HIV-1 gp120 antibody PG9, primary screen, biochemical, TR-FRET; inhibition, % at 6.7 µM; TR-FRET gp120-PG9 antibody binding; 0.43% of 360,000 active; AID 624416, 2012; HIV-1 gp120 / PG9 antibody interaction; in the data active = inhibition above about 8.5%
Rev-erbA mod – modulators of Rev-erb alpha DNA binding, primary screen, biochemical, FITC-DNA, fluorescence polarization, uHTS | activity, % at 10 µM | Nuclear receptor subfamily 1 group D member 1 (Homo sapiens), P20393 | 0.79% of 370,000 active | Rev-erbα–FITC-DNA binding, 90 min | AID 1259318, 2017;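 active = activity above about 14%, limit read from the data; passing the limit was not always enough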
Target sequence (P20393 whole entry, looked up): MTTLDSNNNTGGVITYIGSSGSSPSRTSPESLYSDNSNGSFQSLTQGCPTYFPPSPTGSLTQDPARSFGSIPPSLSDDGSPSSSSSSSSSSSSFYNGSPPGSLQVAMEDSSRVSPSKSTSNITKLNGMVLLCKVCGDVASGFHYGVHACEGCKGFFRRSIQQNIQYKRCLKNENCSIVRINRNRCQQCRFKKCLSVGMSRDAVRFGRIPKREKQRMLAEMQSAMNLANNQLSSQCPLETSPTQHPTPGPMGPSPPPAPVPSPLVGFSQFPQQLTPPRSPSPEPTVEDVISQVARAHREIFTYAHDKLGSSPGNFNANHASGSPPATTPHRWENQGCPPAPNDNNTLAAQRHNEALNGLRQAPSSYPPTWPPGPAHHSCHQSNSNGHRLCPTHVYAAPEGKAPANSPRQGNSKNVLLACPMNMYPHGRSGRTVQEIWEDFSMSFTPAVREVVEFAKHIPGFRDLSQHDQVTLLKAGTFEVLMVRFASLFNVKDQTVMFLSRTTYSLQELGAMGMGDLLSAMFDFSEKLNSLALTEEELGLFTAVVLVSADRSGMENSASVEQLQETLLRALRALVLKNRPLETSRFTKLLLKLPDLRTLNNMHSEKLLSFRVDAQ
NR2E3 ag-2 – NR2E3 agonists in two-hybrid cells, primary screen, cell-based, luminescence, CHO-S, Gal4-NCOR/VP16-NR2E3; Photoreceptor-specific nuclear receptor (Homo sapiens), Q9Y5X4; luciferase; inhibition of corepressor binding, % at 3.98 µM; 0.35% of 360,000 active;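 active = inhibition above the mean of all tested compounds plus 3 SD, cut at about 70% in these data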;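 also: higher means lower luciferase signal from less NR2E3 corepressor binding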
Rev-erbA confirm – modulators of Rev-erb alpha DNA binding, confirmation, biochemical, FITC-DNA, fluorescence polarization, single point; 61% of 3,000 active; activation, % at 25 µM; AID 1259319, 2017; 90 min; shares compounds with Rev-erbA mod;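 active = activation at or above a set limit, or at least 3 SD above the negative control mean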
RORg counter – modulation of RORgamma DNA binding, dose response, counter-screen for Rev-erb alpha modulator project, biochemical, fluorescence polarization, FITC-DNA; shares compounds with Rev-erbA mod; purified RORgamma protein-FITC-DNA binding; IC50, µM; 8% of 910 active; AID 1259320, 2017;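 active = Compounds whose fitted half-maximal concentration for disrupting protein-DNA binding is below 10 micromolar; the record names Rev-erb in its text, so the target is in doubt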
Of the large screens only hits and unclear results are named; the others gave an inactive call (follow-up assays come after a bar, where shown).

CCOC(=O)c1c(-c2ccc(F)cc2)csc1NC(=O)CN1C(=O)NC2(CCCCC2C)C1=O (configuration not stated)	Rev-erbA mod 21 | Rev-erbA confirm inactive
CN(CCc1ccccn1)C(=O)Cn1nc(-c2ccccc2)ccc1=O	none (no result: PKA-R1A activ, PKA-R2B act, NR2E3 ag-1, PG9 Ab binder, NR2E3 ag-2)
CCc1cc2ccc(OC)cc2nc1SCC(=O)Nc1cc(C)on1	Rev-erbA mod 75 | Rev-erbA confirm 57 | RORg counter inactive
Cc1cc(C)n2nc(-c3ccc(Cl)cc3)cc2n1	Rev-erbA mod 64.6 | Rev-erbA confirm 51.8 | RORg counter inactive
COc1ccc(C(=O)COC(=O)c2cc(S(=O)(=O)N3CCCCC3)ccc2N2CCOCC2)c(OC)c1	Rev-erbA mod 18 | Rev-erbA confirm inactive
O=C(CSc1nnc(-c2cccs2)n1-c1ccccc1)N1CCCc2ccccc21	Rev-erbA mod 110 | Rev-erbA confirm 101 | RORg counter inactive
COc1cc(NC(=O)CSc2nc(C)cc(=O)[nH]2)cc(OC)c1	none (no result: PKA-R1A activ, PKA-R2B act, NR2E3 ag-1, PG9 Ab binder, NR2E3 ag-2)
O=C(NCc1ccccc1F)c1ccc2c(c1)OCO2	none
Cc1cc(C)cc(Nc2nc3c(S(=O)(=O)c4ccccc4)nnn3c3ccccc23)c1	Rev-erbA mod 52 | Rev-erbA confirm inactive
O=C(Nc1ccccc1)OCCN1C(=O)CCC12CCC(c1ccccc1)CC2 (configuration not stated)	none (no result: PKA-R1A activ, PKA-R2B act, NR2E3 ag-1, PG9 Ab binder, NR2E3 ag-2)
CC(C)C[C@H]1COc2cc(Br)ccc2S(=O)(=O)N1Cc1cn(Cc2ccc(C(F)(F)F)cc2)nn1	none (no result: PKA-R1A activ, PKA-R2B act, NR2E3 ag-1, PG9 Ab binder, NR2E3 ag-2)
COc1ccc(C(C(=O)N(C)C2CCCC2)N(Cc2ccc(F)cc2)C(=O)c2cc(C)[nH]n2)cc1OC (configuration not stated)	none (no result: PKA-R1A activ, PKA-R2B act, NR2E3 ag-1, PG9 Ab binder, NR2E3 ag-2)
CC1(C)Cc2c(sc3c2c(N)nc(=S)n3Cc2ccccc2)CO1	Rev-erbA mod 111 (no result: PKA-R1A activ, PKA-R2B act, NR2E3 ag-2) | Rev-erbA confirm 36 | RORg counter inactive
O=c1[nH]c(SCC2CCCCO2)nc2ccccc12 (configuration not stated)	none
COc1ccc(-c2cc(C(F)(F)F)n3ncc(C(=O)NCC4CCCO4)c3n2)cc1OC (configuration not stated)	Rev-erbA mod 27.9 | Rev-erbA confirm 30.9
CC1(Cc2ccccc2OC(F)(F)F)C(=O)Nc2ccc(OC(F)(F)F)cc21 (configuration not stated)	Rev-erbA mod 73.0 (no result: PKA-R1A activ, PKA-R2B act, NR2E3 ag-1) | Rev-erbA confirm 93.8 | RORg counter inactive
COc1ccc(Cn2cc(CN3[C@@H](CC(C)C)COc4cccc(F)c4S3(=O)=O)nn2)cc1	none (no result: PKA-R1A activ, PKA-R2B act, NR2E3 ag-1, PG9 Ab binder, NR2E3 ag-2)
CCOC(=O)/C(=C\C=C1/Sc2ccccc2N1CC)C(C)=O	Rev-erbA mod 27.2 | Rev-erbA confirm inactive
Cc1cc(C)n2nc(-c3ccc(Br)cc3)cc2n1	Rev-erbA mod 27.1 | Rev-erbA confirm inactive
CCCCC1=CC2=C(c3ccco3)C(=O)C(C)(OC(=O)c3ccc(OC)cc3)C(=O)C2=CN1CC1CC1 (configuration not stated)	none
Cc1cccnc1NC(=O)c1cc2ccccc2oc1=O	Rev-erbA mod 43 | Rev-erbA confirm inactive

Screens from PubChem BioAssay.
